Results published in ChEMBL document CHEMBL2163189, “Discovery and characterization of an inhibitor of glucosylceramide synthase” (J Med Chem, 2012).

Assays:
[1] = Metabolic stability in mouse liver microsome assessed as compound conversion at 15 uM after 30 mins; type: ADME; settings: liver microsomes, read-out: Drug metabolism
[2] = Plasma concentration in mouse at 100 mg/kg, po after 4 hrs; type: ADME, organism-based; set-up: dose 100 mg/kg, route oral
Outline: (§1)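 Female nude mice (n = 3) given 100 mpk orally. Plasma compound levels measured 1 and 4 h after dosing, reported as mean ± SD.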

[3] = Plasma concentration in mouse at 100 mg/kg, po after 1 hr; type: ADME, organism-based; set-up: dose 100 mg/kg, route oral; outline: as §1
[4] = Half life in CD rat at 5 mg/kg; type: ADME, organism-based; set-up: dose 5 mg/kg; settings: in vivo
Outline: (§2)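 Female CD rats, n = 3, given 5 mpk. The HCl salt in saline served as both the oral and the iv formulation. Values are mean ± SD.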

[5] = Oral bioavailability in CD rat at 5 mg/Kg; type: ADME, organism-based; settings: in vivo; outline: as §2
[6] = Clearance in CD rat at 5 mg/kg; type: ADME, organism-based; set-up: dose 5 mg/kg; settings: in vivo; outline: as §2
[7] = Volume of distribution at steady state in CD rat at 5 mg/Kg; type: ADME, organism-based; settings: in vivo, read-out: Vdss; outline: as §2
[8] = AUC ( 0 to t) in CD rat at 5 mg/kg; type: ADME, organism-based; set-up: dose 5 mg/kg; settings: plasma; outline: as §2
[9] = Cmax in CD rat at 5 mg/kg; type: ADME, organism-based; set-up: dose 5 mg/kg; settings: in vivo; outline: as §2
[10] = Tmax in CD rat at 5 mg/kg; type: ADME, organism-based; set-up: dose 5 mg/kg; settings: in vivo; outline: as §2
[11] = Drug uptake in C57BL6 mouse liver at 10 mg/kg, po after 24 hrs; type: ADME, organism-based; set-up: dose 10 mg/kg, route oral; settings: read-out: Drug uptake
Outline: (§3)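 Male C57BL6 mice, n = 3, given a single oral dose of 10 mpk. Compound levels in tissue or plasma were measured 24 h after the dose. Values are mean ± SD.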

[12] = Plasma concentration in C57BL6 mouse at 10 mg/kg, po after 24 hrs; type: ADME, organism-based; set-up: dose 10 mg/kg, route oral; outline: as §3
[13] = Drug uptake in C57BL6 mouse muscle at 10 mg/kg, po after 24 hrs; type: ADME, organism-based, Muscle tissue; set-up: dose 10 mg/kg, route oral; settings: read-out: Drug uptake; outline: as §3
[14] = Drug uptake in C57BL6 mouse Fat at 10 mg/kg, po after 24 hrs; type: ADME, organism-based; set-up: dose 10 mg/kg, route oral; settings: fat (adipose tissue), read-out: Drug uptake; outline: as §3

| Compound | metabolised at 0.5 h, 15 µM [1] | other results |
| --- | --- | --- |
| C[C@H]1CN(C(=O)[C@H](Cc2ccc(Cl)cc2Cl)NC(=O)C2(c3ccc(Cl)cc3Cl)CC2)CCN1 | 40% | – |
| NC1C[C@H]2CC[C@@H](C1)N2C(=O)[C@H](Cc1ccc(Br)cc1)NC(=O)C1(c2ccc(Cl)cc2Cl)CC1 (stereo partly drawn) | 20% | – |
| CN1CCN(C(=O)[C@H](Cc2ccccc2)NC(=O)C2(c3ccc(Cl)cc3Cl)CC2)CC1 | 80% | – |
| CN1CCN(C(=O)[C@H](Cc2ccc(Cl)cc2Cl)NC(=O)C2(c3ccc(Cl)cc3Cl)CC2)CC1 | 80% | concentration at 4 h [2]: 5800 nM; concentration at 1 h [3]: 4200 nM |
| CN1CCN(C(=O)[C@H](Cc2c[nH]c3ccccc23)NC(=O)C2(c3ccc(Cl)cc3Cl)CC2)CC1 | 90% | concentration at 4 h [2]: 700 nM; concentration at 1 h [3]: 900 nM |
| Cl.NC1C[C@H]2CC[C@@H](C1)N2C(=O)[C@H](Cc1ccc(Br)cc1)NC(=O)C1(c2ccc(OC(F)(F)F)cc2)CC1 (stereo partly drawn) | – | half-life [4]: 25.3 h; bioavailability [5]: 88.1%; clearance [6]: 9.58 mL/min/kg; Vd [7]: 19.3 L/kg; AUC(0-t) [8]: 5.8 µM·h; Cmax [9]: 300 nM; Tmax [10]: 8 h; concentration at 24 h [11]: 5900 nM; concentration at 24 h [12]: 500 nM; concentration at 24 h [13]: 1800 nM; concentration at 24 h [14]: 800 nM |
| NC1CCN(C(=O)[C@H](Cc2ccc(Br)cc2)NC(=O)C2(c3ccc(Cl)cc3Cl)CC2)CC1 | 50% | – |
| CN1CCN(C(=O)[C@H](Cc2ccc(Br)cc2)NC(=O)C2(c3ccc(Cl)cc3Cl)CC2)CC1 | 90% | – |
| O=C([C@H](Cc1ccc(Br)cc1)NC(=O)C1(c2ccc(Cl)cc2Cl)CC1)N1CCC(O)CC1 | 30% | – |
| CN(C)CCN(C)C(=O)[C@H](Cc1ccc(Cl)cc1Cl)NC(=O)C1(c2ccc(Cl)cc2Cl)CC1 | 70% | – |
| CN(C)CCN(C)C(=O)[C@H](Cc1ccc(Br)cc1)NC(=O)C1(c2ccc(Cl)cc2Cl)CC1 | 90% | – |
| CN1CCN(C(=O)[C@H](Cc2ccc(Cl)cc2)NC(=O)C2(c3ccc(Cl)cc3Cl)CC2)CC1 | 73% | – |
| O=C([C@H](Cc1ccc(Cl)cc1Cl)NC(=O)C1(c2ccc(Cl)cc2Cl)CC1)N1CCNCC1 | 10% | – |
| CN1CCN(C(=O)[C@H](COCc2ccccc2)NC(=O)C2(c3ccc(Cl)cc3Cl)CC2)CC1 | 50% | – |
| NC1C[C@H]2CC[C@@H](C1)N2C(=O)[C@H](Cc1ccc(Br)cc1)NC(=O)C1(c2ccc(OC(F)(F)F)cc2)CC1 (stereo partly drawn) | 7% | – |
| NC1C[C@H]2CC[C@@H](C1)N2C(=O)[C@H](Cc1ccc(Cl)cc1Cl)NC(=O)C1(c2ccc(OC(F)(F)F)cc2)CC1 (stereo partly drawn) | 8% | – |
| C[C@@H]1CN(C(=O)[C@H](Cc2ccc(Cl)cc2Cl)NC(=O)C2(c3ccc(Cl)cc3Cl)CC2)CCN1 | 30% | – |
| NC1CCCC(NC(=O)[C@H](Cc2ccc(Cl)cc2Cl)NC(=O)C2(c3ccc(Cl)cc3Cl)CC2)C1 (stereo partly drawn) | 10% | – |
| NC1C[C@H]2CC[C@@H](C1)N2C(=O)[C@H](Cc1ccc(Cl)cc1Cl)NC(=O)C1(c2ccc(Cl)cc2Cl)CC1 (stereo partly drawn) | 20% | – |
